High-throughput results: PubChem, The Scripps Research Institute Molecular Screening Center
OX1R antag-1: human HCRTR1 antagonism; CHO/OX1R cells, Fluo-8 calcium fluorescence, orexin A; O43613; AID 434989; hit rate 0.43% among 330,000; inhibition, % at 5 µM;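 active = inhibition above its plate's threshold, mean inhibition of all tested compounds on the plate plus 3 SD, cut at about 37% in these data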;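 note: 0% = orexin A challenge wells and 100% = SB-334867-A antagonist wells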
Target sequence (O43613 whole entry, looked up): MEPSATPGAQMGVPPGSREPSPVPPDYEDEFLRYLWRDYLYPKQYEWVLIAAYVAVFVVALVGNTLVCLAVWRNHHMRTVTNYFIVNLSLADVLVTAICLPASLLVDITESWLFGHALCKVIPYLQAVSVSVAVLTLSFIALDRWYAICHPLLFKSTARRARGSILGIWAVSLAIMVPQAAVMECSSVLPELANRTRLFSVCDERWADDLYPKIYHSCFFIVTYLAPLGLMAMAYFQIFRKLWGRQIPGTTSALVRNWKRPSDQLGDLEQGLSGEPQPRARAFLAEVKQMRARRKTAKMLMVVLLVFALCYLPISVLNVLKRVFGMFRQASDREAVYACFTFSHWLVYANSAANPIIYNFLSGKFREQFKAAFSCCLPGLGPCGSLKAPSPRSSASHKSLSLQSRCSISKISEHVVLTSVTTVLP
CHO parental Ca: signal in parental CHO cells, OX1R antagonist counter-screen. parental CHO-K1, ATP-induced calcium, Fluo-8 fluorescence. inhibition, % at 5.6 µM. hit rate 0.63% among 330,000;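 active = inhibition above that plate's mean sample inhibition plus 3 SD, cut at about 26% in these data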;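 note: 0% = ATP-challenged DMSO wells and 100% = DMSO wells without ATP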
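Material: parental CHO cells / Compound: single nominal dose of 5.6 µM per compound / Signal: Fluo-8 fluorescence / Replicates: singlicate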
GalR3 antagonist: human GalR3 antagonism. O60755. HEK293 GalR3-CNG cAMP membrane potential fluorescence; galR3 body fused to GalR1 C-terminus. inhibition, % at 3 µM. hit rate 0.44% among 360,000. AID 651719;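 active = inhibition above the screen-wide average plus 3 SD, cut at about 13% in these data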;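 note: forskolin and galanin both at EC90 stimulate the cells; cAMP rise reported by CNG channel membrane potential dye signal; 0% = forskolin plus galanin with DMSO and 100% = forskolin alone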
Target sequence (O60755 1-299 limits assumed): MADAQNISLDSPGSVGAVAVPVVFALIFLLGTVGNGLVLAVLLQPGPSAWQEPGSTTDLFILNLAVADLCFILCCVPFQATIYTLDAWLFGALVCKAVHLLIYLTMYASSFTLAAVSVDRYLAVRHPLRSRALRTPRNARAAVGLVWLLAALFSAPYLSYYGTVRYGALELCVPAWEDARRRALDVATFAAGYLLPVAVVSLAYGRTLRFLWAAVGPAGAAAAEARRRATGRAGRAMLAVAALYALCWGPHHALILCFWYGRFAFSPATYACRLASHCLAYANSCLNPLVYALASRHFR
OX1R antag-2: blocks the human orexin 1 receptor; O43613; OX1R-expressing cells, FRET antagonist read-out; inhibition, % at 6.6 µM; hit rate 1.8% among 330,000; in the data active = inhibition mostly above about 38%, no sharp cut-off; inactive = mostly below about 40%;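 note: 0% = agonist challenge alone and 100% = reference antagonist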
GPR7 antagonist: antagonists of human GPR7 (neuropeptides B/W receptor 1); inhibition, % at 4.4 µM; P48145; AID 1861; GPR7-expressing cells, fluorescence antagonist assay; hit rate 1.1% among 290,000; in the data active = inhibition above about 16%, passing the limit was not always enough;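 note: cells stimulated with the agonist NPW; 0% = agonist with vehicle and 100% = vehicle without agonist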
OX1R Fluo8 conf: OX1R (human) antagonism, confirmed. CHO/OX1R cells, orexin A calcium Fluo-8 fluorescence. shares compounds with OX1R antag-1. inhibition, % at 5 µM. hit rate 38% among 1,100. AID 492963; in the data active = inhibition above about 29%;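 note: 0% = agonist challenge alone and 100% = reference antagonist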
CHO Ca counter: counter-screen for OX1R antagonists: effect in parental CHO cells; shares compounds with OX1R antag-1; parental CHO-K1, ATP-induced calcium, Fluo-8 fluorescence; inhibition, % at 5.6 µM; hit rate 9.3% among 1,100; AID 492965;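 active = inhibition above a per-plate limit, the mean inhibition of that plate's test compounds plus 3 SD, cut at about 25% in these data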;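 note: 0% = ATP challenge with DMSO and 100% = DMSO without ATP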
OX1R HTRF conf: confirmation of human orexin 1 receptor antagonists, HTRF format | shares compounds with OX1R antag-2 | OX1R-expressing cells, HTRF antagonist assay | inhibition, % at 6.6 µM | hit rate 49% among 1,800; in the data active = inhibition above about 55%;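 note: CHO cells expressing OX1R stimulated with orexin A at about EC80; 0% = agonist challenge alone and 100% = reference antagonist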
CHO-K1 HTRF cnt: counter-screen for OX1R antagonists: effect in parental CHO-K1 cells; shares compounds with OX1R antag-2; HTRF counterscreen; inhibition, % at 6.6 µM; hit rate 48% among 1,800; AID 493232; in the data active = inhibition above about 17%;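 note: 0% = agonist challenge with vehicle and 100% = vehicle alone without agonist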
An asterisk follows results filed as active. Compounds with a hit are over-represented: about 3.1% of the library has one in this group of screens.

What do the screens show for `CC(CC(=O)Nc1cccc(S(=O)(=O)N2CCCCC2)c1)c1ccccc1` (stereo not drawn)?
OX1R antag-1: 35; CHO parental Ca: -8; GalR3 antagonist: -4; OX1R antag-2: 29*; OX1R Fluo8 conf: 3; CHO Ca counter: -13; OX1R HTRF conf: 49; CHO-K1 HTRF cnt: 3

How did O=C1Nc2ccccc2-n2nnnc2C1N1CCN(C(=O)C2CCCO2)CC1 (stereo not drawn) do in these assays?
GalR3 antagonist: -5

Results for COc1ccc(NC(=O)c2cc3c([nH]c4ccccc43)c(C)n2)cc1 ?
OX1R antag-1: 26; CHO parental Ca: 3; GalR3 antagonist: -4; OX1R antag-2: 96*; GPR7 antagonist: -5; OX1R Fluo8 conf: 7; CHO Ca counter: -1; OX1R HTRF conf: 24; CHO-K1 HTRF cnt: 11

What do the screens show for `CC1CC(C)CN(C(C(=O)NC2CCCCC2)c2cc3ccccc3o2)C1` (stereo not drawn)?
GalR3 antagonist: -8

What do the screens show for `CN(CC(=O)Nc1ccc(Cl)c(C(F)(F)F)c1)C(=O)Cc1ccsc1`?
OX1R antag-1: 28; CHO parental Ca: 11; GalR3 antagonist: 2; OX1R antag-2: 50*; OX1R Fluo8 conf: -3; CHO Ca counter: -19; OX1R HTRF conf: 29; CHO-K1 HTRF cnt: -23

Results for CCCCCCCCCCCCCCCCCCNc1ccn(C2OC(COP(=O)(O)OCC3OC(n4cc(F)c(=O)[nH]c4=O)CC3O)C(O)C2O)c(=O)n1 (stereo not drawn) ?
GalR3 antagonist: -3

Results for Cc1ccnc2ccc(-c3nc4ccccc4o3)cc12 ?
OX1R antag-1: 41*; CHO parental Ca: -25; GalR3 antagonist: -5; OX1R antag-2: 92*; GPR7 antagonist: -12; OX1R Fluo8 conf: 48*; CHO Ca counter: -18; OX1R HTRF conf: 94*; CHO-K1 HTRF cnt: 10

What do the screens show for `O=C(Nc1nccs1)C1CCCN1S(=O)(=O)c1ccc(F)cc1` (stereo not drawn)?
OX1R antag-1: 44*; CHO parental Ca: -20; GalR3 antagonist: 2; OX1R antag-2: 75*; GPR7 antagonist: 2; OX1R Fluo8 conf: 8; CHO Ca counter: -5; OX1R HTRF conf: 31; CHO-K1 HTRF cnt: -5

What do the screens show for `CC(C)N(Cc1ccccc1)C(=O)CN1C(=O)NC(Cc2ccccc2)(c2ccccc2)C1=O` (stereo not drawn)?
OX1R antag-1: 28; CHO parental Ca: -17; GalR3 antagonist: 0; OX1R antag-2: 81*; GPR7 antagonist: -9; OX1R Fluo8 conf: 42*; CHO Ca counter: -14; OX1R HTRF conf: 87*; CHO-K1 HTRF cnt: -15

Results for CN(C)c1ccc(NC(=S)c2ccc3ccccc3n2)cc1 ?
OX1R antag-1: 58*; CHO parental Ca: 0; GalR3 antagonist: 3; OX1R antag-2: 93*; GPR7 antagonist: 10; OX1R Fluo8 conf: 29; CHO Ca counter: 14; OX1R HTRF conf: 85*; CHO-K1 HTRF cnt: 9

What do the screens show for `CCOc1ccc(/C=N/NC(=O)c2cc3c(OC)cc(OC)cc3[nH]2)cc1OC`?
OX1R antag-1: 35; CHO parental Ca: -17; GalR3 antagonist: -11; OX1R antag-2: 81*; GPR7 antagonist: -20; OX1R Fluo8 conf: 42*; CHO Ca counter: 0; OX1R HTRF conf: 89*; CHO-K1 HTRF cnt: 15

Results for CCCN1CCCCC(NC(=O)c2ccc(-c3ccccc3)cc2)C1=O (stereo not drawn) ?
GalR3 antagonist: 0

How did CC(=O)C1=C(C)N(Cc2ccc(Br)cc2)C(=S)NC1c1ccc(F)cc1 (stereo not drawn) do in these assays?
GalR3 antagonist: -6

How did CC(C)(C)OC(=O)Nc1ccccc1-n1nnnc1C(C(=O)c1ccc(F)cc1)N1CCN(c2ccccn2)CC1 (stereo not drawn) do in these assays?
GalR3 antagonist: 0

Results for COC(=O)C1=C(C)NC2=C(C(=O)CCC2)C1c1cn(Cc2ccc(Br)cc2)nc1-c1ccccc1 (stereo not drawn) ?
OX1R antag-1: 35; CHO parental Ca: -4; GalR3 antagonist: 12; OX1R antag-2: 75*; GPR7 antagonist: -2; OX1R Fluo8 conf: 1; CHO Ca counter: -18; OX1R HTRF conf: 52; CHO-K1 HTRF cnt: -17

How did Cc1cc(C)c2c(N)c(C(=O)N/N=C/c3cccs3)sc2n1 do in these assays?
OX1R antag-1: 53*; CHO parental Ca: 1; GalR3 antagonist: -1; OX1R antag-2: 85*; GPR7 antagonist: -7; OX1R Fluo8 conf: -2; CHO Ca counter: -10; OX1R HTRF conf: 95*; CHO-K1 HTRF cnt: 7

How did CCOC(=O)c1ccc2nc(NC(=O)c3ccco3)sc2c1 do in these assays?
OX1R antag-1: 25; CHO parental Ca: -5; GalR3 antagonist: -3; OX1R antag-2: 81*; GPR7 antagonist: -7; OX1R Fluo8 conf: 35*; CHO Ca counter: -2; OX1R HTRF conf: 86*; CHO-K1 HTRF cnt: 18*

What do the screens show for `CCCCN1CC(COCc2ccccc2)Oc2cccc(Oc3ccc(F)cc3OC)c2S1(=O)=O` (stereo not drawn)?
GalR3 antagonist: 0

What do the screens show for `CC(CSc1nc2ccccc2s1)Cn1c(N2CCCC2)nc2c1c(=O)[nH]c(=O)n2C` (stereo not drawn)?
OX1R antag-1: 61*; CHO parental Ca: -19; GalR3 antagonist: 0; OX1R antag-2: 94*; GPR7 antagonist: -1; OX1R Fluo8 conf: 35*; CHO Ca counter: -18; OX1R HTRF conf: 87*; CHO-K1 HTRF cnt: -2

What do the screens show for `COc1cccc(-c2nc(NCc3ccco3)c3ccccc3n2)c1O`?
OX1R antag-1: -20; CHO parental Ca: -5; GalR3 antagonist: -8; OX1R antag-2: 29; GPR7 antagonist: -16

How did Cc1cc(NC(=O)CSc2nc(-c3cccs3)nc3ccccc23)no1 do in these assays?
OX1R antag-1: 45*; CHO parental Ca: 0; GalR3 antagonist: -2; OX1R antag-2: 62*; OX1R Fluo8 conf: 16; CHO Ca counter: -16; OX1R HTRF conf: 82*; CHO-K1 HTRF cnt: -5

Results for CCCn1c(SCC(=O)Nc2ccc(S(=O)(=O)N3CCOCC3)cc2)n[nH]c1=O ?
GalR3 antagonist: -6

What do the screens show for `COc1cc(Cl)c(C)cc1Nc1ncccn1`?
OX1R antag-1: 25; CHO parental Ca: -2; GalR3 antagonist: -9; OX1R antag-2: 82*; GPR7 antagonist: -9; OX1R Fluo8 conf: 24; CHO Ca counter: -4; OX1R HTRF conf: 74*; CHO-K1 HTRF cnt: 8
